The values below come from ChEMBL document CHEMBL1255250, “Microbicidal properties and cytocidal selectivity of rhesus macaque theta defensins” (Antimicrob Agents Chemother, 2008).

As usually defined, the inhibition is how much of the control response was suppressed.

The subject of series [1] is Staphylococcus aureus. In words: Microbicidal activity against Staphylococcus aureus 502a at 5 ug/ml in presence of <= 80 mM NaCl. The class given is functional, organism-based. Summed up: (§1)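 S. aureus in log phase was incubated with 5 μg/ml peptide in 10 mM PIPES, pH 7.4, containing increasing NaCl for 2 h at 37°C. Killing was determined by colony counting and expressed as a percentage of killing in buffer alone.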

Series [2] concerns Escherichia coli. In words: Microbicidal activity against Escherichia coli ML35 assessed as induction of cytoplasmic membrane permeabilization at 1 ug/ml. The format is functional, organism-based. Summed up: (§2)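 Log-phase E. coli ML35 (1–2 × 10^6 CFU/ml) was incubated with peptide (0–8 μg/ml final) in 10 mM PIPES, pH 7.4, containing 3 mM ONPG. ONPG hydrolysis was followed at 405 nm for 60 min. The rate was taken as the highest kinetic slope and corrected for peptide inhibition of β-galactosidase measured cell-free.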

In series [3] the test system is Candida albicans. In words: Microbicidal activity against Candida albicans 16820 assessed as log reduction in microbial count at 10 ug/ml using PIPES buffer.
Series [4] relates to Candida albicans. In words: Microbicidal activity against Candida albicans 16820 in presence of 1.2 mM Calcium ions. The class given is functional, organism-based. Summed up:
(§3)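 Log-phase E. coli ML35 or C. albicans was incubated with increasing peptide concentrations in 10 mM PIPES, pH 7.4. The buffer contained 1.2 mM CaCl2 and 0.8 mM MgCl2, or no added divalent salts. Incubation was 2 h at 37°C, and survivors were counted as colonies.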

For series [5], the system named is Candida albicans. In words: Microbicidal activity against Candida albicans 16820 using PIPES buffer in presence of NaCl. The class given is functional, organism-based. Summed up: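 Log-phase C. albicans was incubated with peptide in 10 mM PIPES, pH 7.4, supplemented with NaCl, for 2 h at 37°C. Survivors were plated on Sabouraud dextrose agar and counted after 18–24 h at 37°C.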

Series [6] relates to Staphylococcus aureus. In words: Microbicidal activity against Staphylococcus aureus 502a in presence of 0.8 mM Magnesium ions. The format is functional, organism-based.
Series [7] deals with Staphylococcus aureus. In words: Microbicidal activity against Staphylococcus aureus 502a using 10 mM PIPES buffer in presence of 154 mM NaCl. The format is functional, organism-based. Put shortly:
(§4)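 Log-phase S. aureus was exposed to increasing peptide concentrations for 2 h at 37°C. Buffer was 10 mM PIPES, Tris-HCl or sodium phosphate, pH 7.4, with or without 154 mM NaCl. Killing was read by colony counting.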

Series [8] concerns Staphylococcus aureus. Briefly: Microbicidal activity against Staphylococcus aureus 502a. The format is functional. Summed up: (§5)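 Log-phase organisms (1–2 × 10^6 CFU/ml) were exposed to serially diluted peptide (0.05–10.0 μg/ml final) in 10 mM PIPES, pH 7.4, with 5 mM glucose for 2 h at 37°C. Aliquots were serially diluted 1:10 to 1:10^6 in Trypticase soy or Sabouraud broth and grown 24–48 h at 37°C. MMC was the lowest concentration giving 99.9% viability loss in at least two experiments.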

Series [9] deals with Escherichia coli. In words: Microbicidal activity against Escherichia coli ML35 at <=8 ug/ml in presence of 10% heat-inactivated human serum. The class given is functional, organism-based. Summed up: (§6)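 Human serum was heat-inactivated at 55°C for 30 min and clarified by centrifugation. E. coli was then exposed to a dose series of peptide in 10 mM PIPES, pH 7.4, with 10% of this serum. Killing was counted as colonies and expressed relative to incubations without serum.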

Series [10] has as its target Beta-galactosidase (Escherichia coli) (UniProt Q8VNN2). Briefly: Inhibition of Escherichia coli ML35 Beta-galactosidase assessed as hydrolysis of o-nitrophenyl-beta-d-galactopyranoside at 2 ug/ml.
Series [11] has as its system Staphylococcus aureus. In words: Microbicidal activity against Staphylococcus aureus 502a at >= 2 ug/ml in presence of 10% human serum. The class given is functional, organism-based. Summed up: (§7)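 S. aureus was incubated with a dose series of peptide in 10 mM PIPES, pH 7.4, containing 10% normal human serum. Bacterial killing was determined by colony counting and expressed as a percentage of killing in incubations lacking serum.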

For series [12], the system named is Staphylococcus aureus. Briefly: Microbicidal activity against Staphylococcus aureus 502a at 5 ug/ml in presence of 160 mM NaCl. The format is functional, organism-based. Summed up:
as §1

The test system of series [13] is Staphylococcus aureus. Briefly: Microbicidal activity against Staphylococcus aureus 502a at 0.5 to 2 ug/ml in presence of 10% human serum. The class given is functional, organism-based. Summed up:
as §7

Series [14] is described as follows: Selectivity index, ratio of MMC for Staphylococcus aureus 502a to hemolytic activity for human erythrocytes.
For series [15], the system named is Candida albicans. Briefly: Microbicidal activity against Candida albicans 16820. The class given is functional. Summed up: as §5
The nature of series [16]: Toxicity in human Erythrocyte assessed as concentration required to achieve 3% hemolysis. The format is cell-based.
The test system of series [17] is Escherichia coli. Briefly: Microbicidal activity against Escherichia coli ML35 at 16 ug/ml in presence of 10% heat-inactivated human serum. The format is functional, organism-based. Summed up:
as §6

The nature of series [18]: Toxicity in human Erythrocyte assessed as hemolysis at 100 ug/ml. The class given is cell-based. Put shortly: (§8)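 Erythrocytes from EDTA-anticoagulated human donor blood were washed in PBS or PiBS containing 4 mM EDTA, then resuspended without EDTA at 2% (vol/vol). Cells were incubated with peptide (0.3–100 μg/ml final) for 1 h at 37°C, with or without 10% autologous serum. Supernatant A405 was expressed relative to 1% Nonidet P-40 lysis.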

In series [19] the test system is Staphylococcus aureus. In words: Microbicidal activity against Staphylococcus aureus 502a in presence of 1.2 mM Calcium ions. The format is functional, organism-based.
Series [20] has as its system Escherichia coli. Briefly: Microbicidal activity against Escherichia coli ML35 in presence of 1.2 mM Calcium ions. The class given is functional, organism-based. Summed up: as §3
Series [21] relates to Escherichia coli. In words: Microbicidal activity against Escherichia coli ML35 in presence of 0.8 mM Magnesium ions. The format is functional, organism-based. Put shortly:
as §3

The target in series [22] is Beta-galactosidase (Escherichia coli) (UniProt Q8VNN2). Briefly: Inhibition of Escherichia coli ML35 beta-galactosidase assessed as inhibition of o-nitrophenyl-beta-d-galactopyranoside hydrolysis at 1 ug/ml after 60 mins. Put shortly: as §2
Sequence of Beta-galactosidase (Escherichia coli) (Q8VNN2 whole entry, looked up): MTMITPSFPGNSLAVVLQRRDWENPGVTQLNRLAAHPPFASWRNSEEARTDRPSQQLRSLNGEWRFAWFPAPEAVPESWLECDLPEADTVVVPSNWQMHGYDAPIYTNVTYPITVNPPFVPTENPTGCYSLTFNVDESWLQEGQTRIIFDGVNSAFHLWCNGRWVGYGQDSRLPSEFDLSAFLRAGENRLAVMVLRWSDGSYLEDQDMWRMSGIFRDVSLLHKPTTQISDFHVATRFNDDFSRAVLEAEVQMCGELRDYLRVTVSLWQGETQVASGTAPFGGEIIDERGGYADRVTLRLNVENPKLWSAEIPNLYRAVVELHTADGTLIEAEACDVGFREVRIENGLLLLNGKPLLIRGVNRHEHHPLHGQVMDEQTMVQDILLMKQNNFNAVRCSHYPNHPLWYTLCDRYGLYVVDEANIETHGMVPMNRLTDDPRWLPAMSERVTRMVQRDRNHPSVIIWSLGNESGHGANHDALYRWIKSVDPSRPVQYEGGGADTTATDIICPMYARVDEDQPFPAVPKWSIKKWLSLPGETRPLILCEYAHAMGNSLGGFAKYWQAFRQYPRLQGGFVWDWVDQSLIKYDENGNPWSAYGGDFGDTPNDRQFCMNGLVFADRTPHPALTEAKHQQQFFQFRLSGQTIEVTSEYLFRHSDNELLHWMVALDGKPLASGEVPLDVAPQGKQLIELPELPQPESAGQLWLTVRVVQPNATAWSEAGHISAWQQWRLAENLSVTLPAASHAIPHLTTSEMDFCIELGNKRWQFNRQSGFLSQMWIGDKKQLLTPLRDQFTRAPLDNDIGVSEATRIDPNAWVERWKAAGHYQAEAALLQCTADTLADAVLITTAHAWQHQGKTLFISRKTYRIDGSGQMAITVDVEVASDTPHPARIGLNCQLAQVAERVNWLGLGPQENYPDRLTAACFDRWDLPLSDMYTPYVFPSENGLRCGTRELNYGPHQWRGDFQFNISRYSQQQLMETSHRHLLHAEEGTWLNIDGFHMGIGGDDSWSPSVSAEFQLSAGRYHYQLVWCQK
The nature of series [23]: Toxicity in human Erythrocyte assessed as hemolysis at 100 ug/ml in presence of 10% serum. The class given is cell-based. Put shortly:
as §8

The test system of series [24] is Candida albicans. In words: Microbicidal activity against Candida albicans 16820 in presence of 0.8 mM Magnesium ions. The class given is functional, organism-based. Put shortly:
as §3

Series [25] relates to Staphylococcus aureus. Briefly: Microbicidal activity against Staphylococcus aureus 502a using 10 mM sodium phosphate buffer in presence of 154 mM NaCl. The format is functional, organism-based. Put shortly: as §4
Series [26] concerns Escherichia coli. Briefly: Microbicidal activity against Escherichia coli ML35. The format is functional. Summed up:
as §5

The target in series [27] is Beta-galactosidase (Escherichia coli) (UniProt Q8VNN2). Briefly: Inhibition of Escherichia coli ML35 Beta-galactosidase assessed as inhibition of o-nitrophenyl-beta-d-galactopyranoside hydrolysis at 4 ug/ml.
Series [28] concerns Staphylococcus aureus. In words: Microbicidal activity against Staphylococcus aureus 502a using 10 mM Tris-HCl buffer in presence of 154 mM NaCl. The format is functional, organism-based. Summed up: as §4
Series [29] in a line: Inhibition of beta-galactosidase in cell-free system assessed as inhibition of o-nitrophenyl-beta-d-galactopyranoside hydrolysis.

Activity calls are given as the source filed them. The calls are words filed in the database; no cut-off is given here. Where a SMILES comes first, the peptide text is derived from it. Bridges are numbered along the chain shown (N, C = ends).

For `CC[C@H](C)[C@@H]1NC(=O)C2CSSCC(NC(=O)[C@H](CCCNC(=N)N)NC(=O)[C@@H]3CSSC[C@H](NC1=O)C(=O)N[C@@H]([C@@H](C)O)C(=O)N[C@@H](CCCNC(=N)N)C(=O)NCC(=O)N[C@@H](Cc1ccccc1)C(=O)N3)C(=O)N[C@@H]([C@@H](C)CC)C(=O)N[C@H]1CSSC[C@H](NC(=O)[C@H](Cc3ccccc3)NC(=O)CNC(=O)[C@H](CCCNC(=N)N)NC(=O)[C@H]([C@@H](C)O)NC1=O)C(=O)N[C@@H](CCCNC(=N)N)C(=O)N2` (single isomer, unassigned), the result with Staphylococcus aureus [1], in the series with Staphylococcus aureus [6], with Staphylococcus aureus [11], with Escherichia coli [17], in the series with Staphylococcus aureus [19] and with Escherichia coli [20] was Active. Moreover, the result in the series with Escherichia coli [21] was Active. The outcome in the series with Escherichia coli [2], in the series with Candida albicans [4], in the series on Candida albicans [5], with Staphylococcus aureus [7], with Escherichia coli [9] and in the series with Staphylococcus aureus [12] was inactive. For the same compound, the outcome with Staphylococcus aureus [13], in the series with Candida albicans [24] and in the series with Staphylococcus aureus [25] was inactive. Also, the FC with Candida albicans [3] was over 3. In addition, the MMC was found to be 1.5 µg/mL in the series with Staphylococcus aureus [8], 3 µg/mL with Candida albicans [15] and 2.3 µg/mL with Escherichia coli [26]. For the same compound, the inhibition in series [10] stood at 78%. In [14], the “Selectivity Index” value was found to be 14. The Activity in [16] is 21 µg/mL; in [18], “Non-toxic”; in [23], “Non-toxic”. For the same compound, in [22], the inhibition result was “Active”.
In the case of `CC[C@H](C)[C@@H]1NC(=O)[C@@H]2CSSC[C@H](NC(=O)[C@H](CCCNC(=N)N)NC(=O)[C@@H]3CSSC[C@H](NC1=O)C(=O)N[C@@H]([C@@H](C)O)C(=O)N[C@@H](CCCNC(=N)N)C(=O)NCC(=O)N[C@@H](Cc1ccccc1)C(=O)N3)C(=O)N[C@@H](CC(C)C)C(=O)N[C@H]1CSSC[C@H](NC(=O)[C@H](C(C)C)NC(=O)CNC(=O)[C@H](CCCNC(=N)N)NC(=O)[C@H](CCCNC(=N)N)NC1=O)C(=O)N[C@@H](CCCNC(=N)N)C(=O)N2`, in the series on Candida albicans [3], the FC was over 3. For the same compound, the MMC was determined as 1 µg/mL with Staphylococcus aureus [8], 1 µg/mL in the series with Candida albicans [15] and 2 µg/mL with Escherichia coli [26]. For the same compound, the “Selectivity Index” value in [14] came to 5.5.
For the compound `CC(C)C[C@@H]1NC(=O)[C@@H]2CSSC[C@H](NC(=O)[C@H](CCCNC(=N)N)NC(=O)[C@@H]3CSSC[C@H](NC1=O)C(=O)N[C@@H](CCCNC(=N)N)C(=O)N[C@@H](CCCNC(=N)N)C(=O)NCC(=O)N[C@@H](C(C)C)C(=O)N3)C(=O)N[C@@H](CC(C)C)C(=O)N[C@H]1CSSC[C@H](NC(=O)[C@H](C(C)C)NC(=O)CNC(=O)[C@H](CCCNC(=N)N)NC(=O)[C@H](CCCNC(=N)N)NC1=O)C(=O)N[C@@H](CCCNC(=N)N)C(=O)N2` (cyclo(CLCRRGVCRCLCRRGVCR); disulfide 1-10, 3-8, 12-17), the inhibition in [27] is 36%; in series [29], “Dose-dependent effect”. Also, the outcome in the series on Staphylococcus aureus [1], in the series on Escherichia coli [2], with Staphylococcus aureus [28], in the series with Staphylococcus aureus [6], in the series on Staphylococcus aureus [7] and in the series with Staphylococcus aureus [11] was Active. Also, the outcome in the series with Escherichia coli [17], in the series on Staphylococcus aureus [19], in the series on Escherichia coli [20], in the series on Escherichia coli [21] and in the series with Staphylococcus aureus [25] was Active. In addition, the FC in the series on Candida albicans [3] was over 3. Also, the outcome with Candida albicans [4], with Candida albicans [5], in the series on Escherichia coli [9], with Staphylococcus aureus [12] and in the series with Candida albicans [24] was inactive. Besides, the MMC in the series with Staphylococcus aureus [8] came to 1 µg/mL; with Candida albicans [15], 1 µg/mL; in the series with Escherichia coli [26], 2 µg/mL. Besides, the “Selectivity Index” value in series [14] stood at 6.2. Also, the Activity in series [16] is 6.2 µg/mL; in series [18] it was “Non-toxic”; in series [23], “Non-toxic”. The inhibition entry in series [22] is “Active”.
Turning to `CC[C@H](C)[C@@H]1NC(=O)[C@@H]2CSSC[C@H](NC(=O)[C@H](CCCNC(=N)N)NC(=O)[C@@H]3CSSC[C@H](NC1=O)C(=O)N[C@@H]([C@H](C)O)C(=O)N[C@@H](CCCNC(=N)N)C(=O)NCC(=O)N[C@H](Cc1ccccc1)C(=O)N3)C(=O)N[C@@H](CC(C)C)C(=O)N[C@@H]1CSSC[C@@H](NC(=O)[C@H](C(C)C)NC(=O)CNC(=O)[C@H](CCCNC(=N)N)NC(=O)[C@H](CCCNC(=N)N)NC1=O)C(=O)N[C@@H](CCCNC(=N)N)C(=O)N2`, the inhibition in series [27] was 36%; in series [29], “Dose-dependent effect”. In addition, the result in the series with Staphylococcus aureus [1], in the series with Escherichia coli [2], with Staphylococcus aureus [28], with Staphylococcus aureus [6], with Staphylococcus aureus [7] and in the series on Staphylococcus aureus [11] was Active. The result in the series with Escherichia coli [17], with Staphylococcus aureus [19], in the series on Escherichia coli [20], in the series on Escherichia coli [21] and in the series on Staphylococcus aureus [25] was Active. Further, the result with Candida albicans [4], in the series with Candida albicans [5], in the series on Escherichia coli [9], in the series on Staphylococcus aureus [12], in the series with Staphylococcus aureus [13] and in the series on Candida albicans [24] was inactive.
